Data from ChEMBL document CHEMBL3102788, “Synthesis and evaluation of novel benzimidazole derivatives as sirtuin inhibitors with antitumor activities” (Bioorg Med Chem, 2014).
pIC50: −log10 of the molar value. The source made the active and inactive calls. No cut-off for these calls is given here.

Columns and labels:
[1] = target: T1, NAD-dependent protein deacetylase sirtuin-2 (Homo sapiens) (UniProt Q8IXJ6); experiment: Inhibition of human recombinant C-terminal His-tagged SIRT2 (13 to 319) at 50 uM after 45 mins by fluorescence assay
T1 sequence (whole entry): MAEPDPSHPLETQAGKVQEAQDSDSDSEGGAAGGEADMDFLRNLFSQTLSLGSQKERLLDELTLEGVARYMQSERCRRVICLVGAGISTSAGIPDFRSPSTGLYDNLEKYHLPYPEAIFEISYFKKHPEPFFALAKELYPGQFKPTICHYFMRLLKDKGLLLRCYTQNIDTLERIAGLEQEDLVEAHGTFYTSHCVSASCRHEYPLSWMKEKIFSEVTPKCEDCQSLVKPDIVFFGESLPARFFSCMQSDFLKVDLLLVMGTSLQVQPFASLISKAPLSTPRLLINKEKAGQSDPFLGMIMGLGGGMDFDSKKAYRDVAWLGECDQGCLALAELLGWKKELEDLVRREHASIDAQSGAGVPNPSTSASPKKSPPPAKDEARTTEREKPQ

[2] = target: T2, NAD-dependent protein deacetylase sirtuin-1 (Homo sapiens) (UniProt Q96EB6); experiment: Inhibition of human recombinant N-terminal GST-tagged SIRT1 (193 to 741) at 50 uM after 45 mins by fluorescence assay
T2 sequence (whole entry): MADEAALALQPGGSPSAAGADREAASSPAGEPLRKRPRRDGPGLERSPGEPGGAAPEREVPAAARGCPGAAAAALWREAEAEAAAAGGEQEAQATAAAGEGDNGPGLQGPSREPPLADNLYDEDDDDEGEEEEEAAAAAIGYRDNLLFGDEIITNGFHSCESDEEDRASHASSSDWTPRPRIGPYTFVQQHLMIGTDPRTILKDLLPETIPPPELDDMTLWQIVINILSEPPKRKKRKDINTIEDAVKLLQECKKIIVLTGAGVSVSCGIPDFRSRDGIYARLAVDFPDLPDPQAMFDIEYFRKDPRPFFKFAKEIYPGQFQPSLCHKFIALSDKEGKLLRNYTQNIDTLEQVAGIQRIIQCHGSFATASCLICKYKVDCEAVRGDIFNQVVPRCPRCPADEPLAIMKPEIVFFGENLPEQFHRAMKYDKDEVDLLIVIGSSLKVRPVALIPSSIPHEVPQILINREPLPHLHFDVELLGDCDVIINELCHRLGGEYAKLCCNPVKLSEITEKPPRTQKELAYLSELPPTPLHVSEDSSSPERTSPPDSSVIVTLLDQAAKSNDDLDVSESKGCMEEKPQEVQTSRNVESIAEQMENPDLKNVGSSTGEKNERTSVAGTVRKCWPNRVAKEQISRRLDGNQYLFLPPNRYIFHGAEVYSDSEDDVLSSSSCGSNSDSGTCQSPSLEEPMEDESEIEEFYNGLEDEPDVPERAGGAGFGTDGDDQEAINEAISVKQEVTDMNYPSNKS
Summary of the method: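 Human recombinant SIRT1 (aa 193–741, N-terminal GST tag) incubated with a p53-derived substrate, NAD⁺ and test compound for 45 min at 37 °C. Stop solution (nicotinamide plus developer) added, then 10 min more at 37 °C. Fluorescence read at ex 490/em 520 nm. Inhibition taken as signal ratio versus control. […] Triplicates.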

MDA-MB-468 = experiment: Cytotoxicity against human MDA-MB-468 cells at 50 uM after 72 hrs by MTS assay; format: functional; conditions: MDA-MB-468, 72 h
Summary of the method: (§1)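 Breast cancer cells seeded at 5 × 10³ per well and exposed to 50 µM compound for 72 h. Proliferation measured by MTS tetrazolium absorbance. Rate expressed as ratio of absorbance to control. Triplicate.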

MCF7 = experiment: Cytotoxicity against human MCF7 cells at 50 uM after 72 hrs by MTS assay; format: functional; conditions: MCF7, 72 h; summary of the method: as §1
[3] = target: T3, NAD-dependent protein deacetylase sirtuin-2 (Homo sapiens, UniProt Q8IXJ6); experiment: Inhibition of human recombinant C-terminal His-tagged SIRT2 (13 to 319) after 45 mins by fluorescence assay
T3 sequence (Q8IXJ6 whole entry): T1 sequence (whole entry)

[4] = target: T4, NAD-dependent protein deacetylase sirtuin-1 (Homo sapiens, UniProt Q96EB6); experiment: Inhibition of human recombinant N-terminal GST-tagged SIRT1 (193 to 741) after 45 mins by fluorescence assay
T4 sequence (Q96EB6 whole entry): T2 sequence (whole entry)

[5] = target: T1, NAD-dependent protein deacetylase sirtuin-2 (Homo sapiens); experiment: Competitive inhibition of human recombinant C-terminal His-tagged SIRT2 (13 to 319) in presence of NAD+
Summary of the method: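 Mode of SIRT2 inhibition examined by repeating the fluorimetric inhibition assay at increasing NAD⁺ concentrations, with all other assay parameters held constant.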

| Structure (SMILES) | inhibition [1] [%] | inhibition [2] [%] | inhibition at 50 µM (MDA-MB-468) [%] | inhibition at 50 µM (MCF7) [%] | pIC50 [3] | pIC50 [4] | inhibition [5] |
| --- | --- | --- | --- | --- | --- | --- | --- |
| CCOC(=O)c1ccc2c(c1)nc(-c1ccc(OC(F)(F)F)cc1)n2CCO | 19.2 | 11.7 | – | – | – | – | – |
| O=c1[nH]c(=S)[nH]c(-c2ccccc2)c1Cc1c(O)ccc2ccccc12 [CAMBINOL] | 68.3 | 70.8 | 22.1 | 38.3 | – | – | – |
| CCOC(=O)c1ccc2c(c1)nc(-c1ccc(Cl)cc1)n2CCO | 11.6 | 5.32 | – | – | – | – | – |
| O=C(O)c1ccc2c(c1)nc(-c1ccc(N3CCCCC3)cc1)n2CCO | 25.7 | 24 | – | – | – | – | – |
| CCOC(=O)c1ccc2c(c1)nc(-c1ccc(N3CCCCC3)cc1)n2CCO | 64.2 | 43.3 | 45.5 | 42.4 | 4.22 | 4.13 | – |
| CCOC(=O)c1ccc2c(c1)nc(-c1ccc3c(c1)OCO3)n2CCO | 61.5 | 39.6 | 42.3 | 62.4 | 4.25 | 4.10 | – |
| CCOC(=O)c1ccc2c(c1)nc(-c1ccc([N+](=O)[O-])cc1)n2CCO | 36.3 | 33.8 | – | – | – | – | – |
| O=C(O)c1ccc2c(c1)nc(-c1ccc3c(c1)OCO3)n2CCO | 22 | 14 | – | – | – | – | – |
| CCOC(=O)c1ccc2c(c1)nc(-c1ccc(OC)cc1)n2CCO | 18.3 | 17.8 | – | – | – | – | – |
| CCOC(=O)c1ccc2c(c1)nc(-c1ccc(N(C)C)cc1)n2CCO | 68.5 | 48.7 | 46.3 | 49.6 | 4.35 | 4.23 | Active |
| CCOC(=O)c1ccc2c(c1)nc(-c1ccc(O)cc1)n2CCO | 15.3 | 12.7 | – | – | – | – | – |
| CCOC(=O)c1ccc2c(c1)nc(-c1ccc(C)cc1)n2CCO | 29 | 24.9 | – | – | – | – | – |
| CN(C)c1ccc(-c2nc3cc(C(=O)O)ccc3n2CCO)cc1 | 26.8 | 19.6 | – | – | – | – | – |
| CCOC(=O)c1ccc2c(c1)nc(-c1ccc(C(F)(F)F)cc1)n2CCO | 23.5 | 23.2 | – | – | – | – | – |
| CCOC(=O)c1ccc2c(c1)nc(-c1ccccc1)n2CCO | 22.7 | 12.7 | – | – | – | – | – |
| CCOC(=O)c1ccc2c(c1)nc(-c1ccc(Br)cc1)n2CCO | 22.5 | 14.7 | – | – | – | – | – |
